Results taken from ChEMBL document CHEMBL3351343, “Synthesis and biological evaluation of novel sigma-1 receptor antagonists based on pyrimidine scaffold as agents for treating neuropathic pain” (J Med Chem, 2014).
pKi: −log10 of the molar value.

What was measured:
[1] = target: Sigma non-opioid intracellular receptor 1 (Cavia porcellus, UniProt Q60492); test: Displacement of [3H]-(+)-pentazocine from sigma-1 receptor in Dunkin Hartley guinea pig brain membranes after 180 mins by liquid scintillation counting analysis; design: species or system Membrane
Chain of Sigma non-opioid intracellular receptor 1 (Q60492 whole entry): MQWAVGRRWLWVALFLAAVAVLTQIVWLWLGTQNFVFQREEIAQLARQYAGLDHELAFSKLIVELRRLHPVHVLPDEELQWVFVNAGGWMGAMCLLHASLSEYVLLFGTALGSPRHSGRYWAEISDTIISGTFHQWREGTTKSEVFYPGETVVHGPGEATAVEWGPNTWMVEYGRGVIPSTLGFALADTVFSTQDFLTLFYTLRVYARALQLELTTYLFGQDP

[2] = Displacement of [3H]-DTG from sigma-2 receptor in Dunkin Hartley guinea pig brain membrane after 120 mins by liquid scintillation counting analysis in presence of (+)-SKF10047; design: species or system Cavia porcellus
Cavia porcellus = species on record: Cavia porcellus; test: Selectivity ratio of Ki for Dunkin Hartley guinea pig brain sigma-2 receptor to Ki for Dunkin Hartley guinea pig brain sigma-1 receptor
Mus musculus [3] = test: Antinociceptive activity in Kun Ming mouse pain model assessed as reduction in licking and biting time during phase-1 at 80 mg/kg, ip administered 15 mins prior to formalin challenge relative to vehicle-treated control; format: functional; settings: route intraperitoneal
Method in brief: (§1)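 Kun Ming mice (20 ± 2.0 g), 10–12 per group, given vehicle (30% PEG 400) or drug ip at 10 mL/kg 15 min before intraplantar formalin. Time spent licking or biting the injected paw scored at 0–5 min (phase I) and 15–45 min (phase II). Effect (%) = (LTV − LTD)/LTV × 100.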

Mus musculus [4] = test: Antinociceptive activity in Kun Ming mouse pain model assessed as reduction in licking and biting time during phase-2 at 80 mg/kg, ip administered 15 mins prior to formalin challenge relative to vehicle-treated control; format: functional; settings: route intraperitoneal; method in brief: as §1
[5] = Acute toxicity in po dosed Kun Ming mouse after 24 hrs; format: organism-based; settings: in vivo

With `Cc1cc(OCCCN2CCNCC2)nc(-c2ccccc2)n1` the pKi [1] was 6.82, the pKi [2] was 5.92 and the Ratio Ki (Cavia porcellus) was 8.
With `Cc1nc(-c2ccccc2)nc(OCCCN2CCCCC2)c1C` the pKi [1] was 8.02, the pKi [2] was 5.91 and the Ratio Ki (Cavia porcellus) was 128.
For `Cc1cc(OCCCN2CCC(=O)CC2)nc(-c2ccccc2)n1`, the pKi [1] was 6.50, the pKi [2] was 5.83 and the Ratio Ki (Cavia porcellus) was 4.7.
Compound `Cc1nc(-c2ccccc2)nc(OCCCN2CCCC2)c1F` has a pKi [1] of 8.45, a pKi [2] of 5.92 and a Ratio Ki (Cavia porcellus) of 340.
`FC(F)(F)c1cc(OCCCN2CCCC2)nc(-c2ccccc2)n1` showed a pKi [1] of 7.56, a pKi [2] of 5.88 and a Ratio Ki (Cavia porcellus) of 48.
With `Cc1cc(OCCCN(C)C)nc(-c2ccccc2)n1` the pKi [1] was 7.08 and the pKi [2] was < 5.70.
For `c1ccc(-c2nc(OCCCN3CCCC3)cc(C3CC3)n2)cc1`, the pKi [1] was 6.56 and the pKi [2] was < 5.70.
`Cc1cc(OCCCN2CCOCC2)nc(-c2ccccc2)n1` showed a pKi [1] of 7.44, a pKi [2] of 6.02 and a Ratio Ki (Cavia porcellus) of 26.1.
Work on `CCc1cc(OCCCN2CCCC2)nc(-c2ccccc2)n1` yielded a pKi [1] of 7.65, a pKi [2] of 5.84 and a Ratio Ki (Cavia porcellus) of 63.8.
With `Cc1cc(OCCN2CCOCC2)nn1-c1ccc2ccccc2c1` the Time (Mus musculus [3]) was 10.65 s and the Time (Mus musculus [4]) was 33.16 s.
For `CCN(CC)CCCOc1cc(C)nc(-c2ccccc2)n1`, the pKi [1] was 7.33, the pKi [2] was 5.88 and the Ratio Ki (Cavia porcellus) was 28.
Compound `Cc1cc(OCCCCN2CCOCC2)nc(-c2ccccc2)n1` has a pKi [1] of 7.02, a pKi [2] of 5.97 and a Ratio Ki (Cavia porcellus) of 11.2.
Compound `Cc1nc(-c2ccc(C(F)(F)F)cc2)nc(OCCCN2CCCCC2)c1Cl` has a pKi [1] of 8.35, a pKi [2] of 5.75 and an LD50 at 24 h [5] of 377 mg/kg.
`CCc1cc(OCCCN2CCCCC2)nc(-c2ccccc2)n1` showed a pKi [1] of 7.69, a pKi [2] of 5.94 and a Ratio Ki (Cavia porcellus) of 55.6.
In the case of `Cc1cc(OCCCN2CCCCC2)nc(-c2ccccc2)n1`, the pKi [1] was 7.93, the pKi [2] was 5.98 and the Ratio Ki (Cavia porcellus) was 89.1.
`Cc1cc(OCCCN2CCN(C)CC2)nc(-c2ccccc2)n1` showed a pKi [1] of 7.64, a pKi [2] of 5.88 and a Ratio Ki (Cavia porcellus) of 58.3.
For `Cc1nc(-c2ccc(Cl)c(Cl)c2)nc(OCCCN2CCCCC2)c1Cl`, the pKi [1] was 7.05 and the pKi [2] was < 5.70.
For `Cc1nc(-c2ccc(F)c(F)c2)nc(OCCCN2CCCCC2)c1Cl`, the pKi [1] was 9.01 and the pKi [2] was 6.03.
Compound `COc1ccc(-c2nc(C)c(Cl)c(OCCCN3CCCCC3)n2)cc1` has a pKi [2] of 5.89 and a Ratio Ki (Cavia porcellus) of 332.
With `Cc1cc(OCCCN2CCN(c3ccccc3)CC2)nc(-c2ccccc2)n1` the pKi [1] was < 5.70 and the pKi [2] was < 5.70.
`Cc1ccc(-c2nc(C)c(Cl)c(OCCCN3CCCCC3)n2)cc1` gave a pKi [1] of 8.71, a pKi [2] of 5.81 and an LD50 at 24 h [5] of 1680 mg/kg.
Compound `Cc1cc(OCCOCCN2CCOCC2)nc(-c2ccccc2)n1` has a pKi [1] of 6.37, a pKi [2] of 5.72 and a Ratio Ki (Cavia porcellus) of 4.6.
`Cc1nc(C2CC2)nc(OCCCN2CCCCC2)c1Cl` showed a pKi [1] of 7.40, a pKi [2] of 5.88 and a Ratio Ki (Cavia porcellus) of 33.6.
Compound `Cc1cc(OCCCN2CCCN(C)CC2)nc(-c2ccccc2)n1` has a pKi [1] of 7.73, a pKi [2] of 5.89 and a Ratio Ki (Cavia porcellus) of 69.2.
For `Cc1nc(-c2ccccc2)nc(OCCCN2CCCC2)c1Cl`, the pKi [1] was 8.40, the pKi [2] was 5.77 and the LD50 at 24 h [5] was > 2000 mg/kg.
In the case of `FC(F)(F)c1cc(OCCCN2CCCCC2)nc(-c2ccccc2)n1`, the pKi [1] was 7.56, the pKi [2] was 5.88 and the Ratio Ki (Cavia porcellus) was 48.
With `Cc1cc(OCCCN2CC(C)CC(C)C2)nc(-c2ccccc2)n1` (centres undefined) the pKi [1] was 7.52, the pKi [2] was 5.78 and the Ratio Ki (Cavia porcellus) was 55.
